Source: ChEMBL document CHEMBL1138835, “Inhibitors of multiple mutants of Plasmodium falciparum dihydrofolate reductase and their antimalarial activities” (J Med Chem, 2004)

Tests used:
[1] = molecular target: Bifunctional dihydrofolate reductase-thymidylate synthase (Plasmodium falciparum K1, UniProt P13922); assay: Binding affinity towards wild-type dihydrofolate reductase of Plasmodium falciparum.
[2] = molecular target: Bifunctional dihydrofolate reductase-thymidylate synthase (Plasmodium falciparum K1, UniProt P13922, C59R/I164L/S108N); assay: Binding affinity towards mutant dihydrofolate reductase (C59R+S108N+I164L DHFR) of Plasmodium falciparum
Sequence of Bifunctional dihydrofolate reductase-thymidylate synthase (Plasmodium falciparum K1, UniProt P13922, C59R/I164L/S108N) (P13922 whole entry, looked up, stated change not applied): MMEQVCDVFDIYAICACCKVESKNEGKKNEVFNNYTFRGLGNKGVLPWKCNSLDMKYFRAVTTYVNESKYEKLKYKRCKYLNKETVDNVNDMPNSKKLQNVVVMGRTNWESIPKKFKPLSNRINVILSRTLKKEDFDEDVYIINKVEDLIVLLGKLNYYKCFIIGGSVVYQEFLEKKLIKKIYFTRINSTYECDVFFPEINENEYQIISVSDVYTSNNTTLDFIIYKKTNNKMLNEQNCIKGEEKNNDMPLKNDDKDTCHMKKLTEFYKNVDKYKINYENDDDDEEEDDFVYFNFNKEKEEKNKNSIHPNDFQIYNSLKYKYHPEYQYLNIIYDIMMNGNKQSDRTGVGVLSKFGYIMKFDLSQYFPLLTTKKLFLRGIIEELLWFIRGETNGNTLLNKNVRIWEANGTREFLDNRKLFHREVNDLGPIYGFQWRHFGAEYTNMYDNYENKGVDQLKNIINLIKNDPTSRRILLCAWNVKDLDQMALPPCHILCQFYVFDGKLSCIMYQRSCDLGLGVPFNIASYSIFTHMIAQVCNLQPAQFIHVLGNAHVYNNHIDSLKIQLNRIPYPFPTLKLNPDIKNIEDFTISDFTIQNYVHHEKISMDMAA

[3] = molecular target: Bifunctional dihydrofolate reductase-thymidylate synthase (Plasmodium falciparum K1, UniProt P13922, C59R/N51I/S108N); assay: Binding affinity towards mutant dihydrofolate reductase (N51I+C59R+S108N DHFR) of Plasmodium falciparum
Sequence of Bifunctional dihydrofolate reductase-thymidylate synthase (Plasmodium falciparum K1, UniProt P13922, C59R/N51I/S108N) (P13922 whole entry, looked up, stated change not applied): as above

[4] = molecular target: Bifunctional dihydrofolate reductase-thymidylate synthase (Plasmodium falciparum K1, UniProt P13922, C59R/I164L/N51I/S108N); assay: Binding affinity towards mutant dihydrofolate reductase (N51I+C59R+S108N+I164L DHFR) of Plasmodium falciparum
Sequence of Bifunctional dihydrofolate reductase-thymidylate synthase (Plasmodium falciparum K1, UniProt P13922, C59R/I164L/N51I/S108N) (P13922 whole entry, looked up, stated change not applied): as above

[5] = system: Bifunctional dihydrofolate reductase-thymidylate synthase (Plasmodium falciparum K1), P13922 [UNDEFINED MUTATION]; assay: Ratio of binding affinity for mutant (C59R+S108N+I164L) to that of wild type dihydrofolate reductase
Sequence of Bifunctional dihydrofolate reductase-thymidylate synthase (Plasmodium falciparum K1), P13922 [UNDEFINED MUTATION] (P13922 whole entry, looked up, stated change not applied): as above
Method in brief: (§1)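 Each ratio is Ki for the mutant PfDHFR divided by Ki for wild-type PfDHFR. The recombinant enzymes were expressed in E. coli BL21(DE3)pLysS and purified on methotrexate-Sepharose. Ki was derived assuming inhibitors compete with substrate binding.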

[6] = system: Bifunctional dihydrofolate reductase-thymidylate synthase (Plasmodium falciparum K1), P13922 [UNDEFINED MUTATION]; assay: Ratio of binding affinity for mutant (N51I+C59R+S108N+I164L) to that of wild type dihydrofolate reductase; method in brief: as §1
[7] = molecular target: Bifunctional dihydrofolate reductase-thymidylate synthase (Plasmodium falciparum K1) (UniProt P13922); assay: Ratio of binding affinity for mutant (N51I+C59R+S108N) to that of wild type dihydrofolate reductase; method in brief: as §1
Sequence of Bifunctional dihydrofolate reductase-thymidylate synthase (Plasmodium falciparum K1) (P13922 whole entry, looked up): as the sequence (P13922 whole entry, looked up, stated change not applied) above

KB [8] = assay: Relative antiplasmodial activity to cytotoxicity in Plasmodium falciparum Csl-2 infected KB cells; format: functional
BC [9] = assay: Relative antiplasmodial activity to cytotoxicity in Plasmodium falciparum TM4/8.2 infected BC cells; format: functional
Vero [10] = assay: Relative antiplasmodial activity to cytotoxicity in Plasmodium falciparum TM4/8.2 infected Vero cells; format: functional
Vero [11] = assay: Relative antiplasmodial activity to cytotoxicity in Plasmodium falciparum V1/S infected Vero cells; format: functional
BC [12] = assay: Relative antiplasmodial activity to cytotoxicity in Plasmodium falciparum Csl-2 infected BC cells; format: functional
KB [13] = assay: Relative antiplasmodial activity to cytotoxicity in Plasmodium falciparum V1/S infected KB cells; format: functional
Vero [14] = assay: Relative antiplasmodial activity to cytotoxicity in Plasmodium falciparum Csl-2 infected Vero cells; format: functional
KB [15] = assay: Relative antiplasmodial activity to cytotoxicity in Plasmodium falciparum TM4/8.2 infected KB cells; format: functional
BC [16] = assay: In vitro cytotoxicity against BC cell line.; conditions: Homo sapiens
KB [17] = assay: In vitro cytotoxicity against Plasmodium falciparum infected KB cell line; format: functional, cell-based; conditions: Homo sapiens
Method in brief: (§2)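 Cytotoxicity (IC50, μM) run against three mammalian lines: Vero (African green monkey kidney fibroblasts), KB (human epidermoid carcinoma) and BC (human breast cancer). Testing followed the Skehan et al. protocol.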

Vero [18] = assay: In vitro cytotoxicity against Plasmodium falciparum infected vero cell line.; format: functional, cell-based; conditions: Chlorocebus sabaeus; method in brief: as §2
[19] = molecular target: Bifunctional dihydrofolate reductase-thymidylate synthase (Plasmodium falciparum K1, UniProt P13922, A16V/S108T); assay: Binding affinity towards mutant dihydrofolate reductase (A16V+S108T DHFR) of Plasmodium falciparum.
Sequence of Bifunctional dihydrofolate reductase-thymidylate synthase (Plasmodium falciparum K1, UniProt P13922, A16V/S108T) (P13922 whole entry, looked up, stated change not applied): as above

[20] = system: Bifunctional dihydrofolate reductase-thymidylate synthase (Plasmodium falciparum K1), P13922 [UNDEFINED MUTATION]; assay: Ratio of binding affinity for mutant (A16V+S108T) to that of wild type dihydrofolate reductase; method in brief: as §1

Sequence of Bifunctional dihydrofolate reductase-thymidylate synthase (Plasmodium falciparum K1, UniProt P13922) (P13922 whole entry): as the sequence (P13922 whole entry, looked up, stated change not applied) above

Compound | Ki [1] | Ki [2] | Ki [3] | Ki [4] | Ratio [5] | Ratio [6] | Ratio [7] | Safety ratio (KB [8]) | Safety ratio (BC [9]) | Safety ratio (Vero [10]) | Safety ratio (Vero [11]) | Safety ratio (BC [12]) | Safety ratio (KB [13]) | Safety ratio (Vero [14]) | Safety ratio (KB [15]) | IC50 (BC [16]) | IC50 (KB [17]) | IC50 (Vero [18]) | Ki [19] | Ratio [20]
Nc1nc(N)c(-c2ccc(Cl)cc2)c(CCCc2ccccc2)n1 | 0.7 nM | 63 nM | 15.1 nM | 170 nM | 90 | 243 | 21.6 | – | – | – | – | – | – | – | – | – | – | – | – | –
CCCCCCc1nc(N)nc(N)c1-c1ccccc1 | 0.3 nM | 0.7 nM | 0.4 nM | 1.4 nM | – | – | – | 37.7 | 4467 | 917 | 8.6 | 89.3 | 17.7 | 18.3 | 1883 | – | – | – | – | –
COc1ccc(CCCc2nc(N)nc(N)c2-c2cccc(Cl)c2)cc1 | 2.2 nM | 2.9 nM | 1.3 nM | 2 nM | 1.3 | 0.9 | 0.6 | 5.6 | 7.3 | 7.3 | 0.6 | 1.1 | 3.2 | 1.1 | 36.6 | 3000 nM | – | – | – | –
CCc1nc(N)nc(N)c1-c1ccc2c(c1)OCO2 | 1.1 nM | 121 nM | 8.3 nM | 269 nM | 110 | 244 | 7.5 | – | – | – | – | – | – | – | – | – | – | – | – | –
COC(=O)CCCc1nc(N)nc(N)c1-c1cccc(Cl)c1 | 0.5 nM | 1.8 nM | 0.77 nM | 2.7 nM | 3.6 | 5.4 | 1.5 | – | – | – | – | – | – | – | – | – | – | – | – | –
NC1=NC(c2cccc(Oc3ccc(Cl)cc3)c2)N(c2cccc(Cl)c2)C(N)=N1 (centres undefined) | – | 5.1 nM | 1.9 nM | 8 nM | 3.9 | 6.1 | 1.5 | 2.3 | 2.6 | 7.9 | 9.7 | 3.2 | 2.2 | 10 | 1.8 | 10000 nM | 7000 nM | 31000 nM | 3.5 nM | 2.7
NC1=NC(c2cccc(OCCCOc3cc(Cl)c(Cl)cc3Cl)c2)N(c2cccc(Cl)c2)C(N)=N1 (centres undefined) | – | 2.2 nM | 2 nM | 4.5 nM | 0.6 | 1.1 | 0.5 | 1.3 | 3.3 | 6 | 2.1 | 1.9 | 0.8 | 3.5 | 2.3 | 10000 nM | 7000 nM | 18000 nM | 2.6 nM | 0.7
Cc1nc(N)nc(N)c1-c1cccc(Cl)c1 | 1.9 nM | 9.8 nM | 6.5 nM | 14 nM | 5.2 | 7.4 | 3.4 | – | – | – | – | – | – | – | – | – | – | – | – | –
CCc1nc(N)nc(N)c1-c1ccc(C)cc1 | 0.4 nM | 88 nM | 6.9 nM | 284 nM | 220 | 710 | 17.2 | – | – | – | – | – | – | – | – | – | – | – | – | –
NC1=NC(c2cccc(Oc3ccc(Cl)cc3)c2)N(c2ccc(Cl)cc2)C(N)=N1 (centres undefined) | – | 151 nM | 85.5 nM | 121 nM | 108 | 86.4 | 61.1 | 1 | 2.5 | 11.1 | 8.2 | 1.8 | 1.1 | 7.8 | 1.4 | 7000 nM | 4000 nM | 31000 nM | 7.5 nM | 5.4
NC1=NC(c2ccc(Oc3ccccc3)cc2)N(c2ccc(Cl)cc2)C(N)=N1 (centres undefined) | – | 145 nM | 29.3 nM | 222 nM | 363 | 555 | 73.1 | 1.5 | 71.7 | >417 | >7.2 | 1.8 | 1 | >10.4 | 58.3 | 8600 nM | 7000 nM | > 50000 nM | 3.8 nM | 9.5
COC(=O)CCCc1nc(N)nc(N)c1-c1ccccc1 | 0.6 nM | 15 nM | 3.3 nM | 24 nM | 25 | 40 | 5.5 | – | – | – | – | – | – | – | – | – | – | – | – | –
CCCCCCCC1N=C(N)N=C(N)N1c1cccc(Cl)c1 (centres undefined) | – | 0.3 nM | 1 nM | 0.8 nM | 0.1 | 0.3 | 0.4 | 7.1 | 45 | >1250 | >20 | 12.9 | 0.4 | >357 | 25 | 1800 nM | 1000 nM | > 50000 nM | 3.8 nM | 1.4
Nc1nc(N)c(-c2cccc(Cl)c2)c(CCOCCCOc2ccccc2)n1 | 0.4 nM | 1.3 nM | 0.7 nM | 1.7 nM | 3.2 | 4.2 | 1.7 | 2.2 | 14 | 42.9 | 3.3 | 1.7 | 1.4 | 5.2 | 18.3 | 4900 nM | 6400 nM | – | – | –
CCc1nc(N)nc(N)c1-c1ccc(Cl)c(Cl)c1 [ETOPRINE] | 1 nM | 41 nM | 3.1 nM | 53 nM | 41 | 53 | 3.1 | – | – | – | – | – | – | – | – | – | – | – | – | –
NC1=NC(c2cccc(Oc3cc(Cl)cc(Cl)c3)c2)N(c2cccc(Cl)c2)C(N)=N1 (centres undefined) | – | 0.6 nM | 1 nM | 2.7 nM | 0.3 | 1.5 | 0.6 | 1.5 | 1.8 | 5.1 | 7.2 | 2.6 | 1.5 | 7.2 | 1.1 | 10000 nM | 6000 nM | 28000 nM | 4.7 nM | 2.6
CC1N=C(N)N=C(N)N1c1ccc(Cl)cc1 (centres undefined) | 4.1 nM | 1580 nM | 134 nM | 2430 nM | 386 | 592 | 32.7 | – | – | – | – | – | – | – | – | – | – | – | – | 31
COC(=O)CCCc1nc(N)nc(N)c1-c1ccc(Cl)cc1 | 0.3 nM | 145 nM | 29.3 nM | 360 nM | 483 | 1200 | 97.7 | – | – | – | – | – | – | – | – | – | – | – | – | –
NC1=NC(c2cccc(OCc3ccccc3)c2)N(c2cccc(Cl)c2)C(N)=N1 (centres undefined) | – | 3.6 nM | 3.2 nM | 7.7 nM | 1.6 | 3.3 | 1.4 | 1.1 | 5.5 | >12.5 | >6.1 | 2.9 | 1 | >6.7 | 2 | 22000 nM | 8000 nM | > 50000 nM | 3.2 nM | 1.4
Nc1nc(N)c(-c2ccccc2)c(CCCc2ccccc2)n1 | 0.5 nM | 1.9 nM | 1.1 nM | 4.7 nM | 3.8 | 9.4 | 2.2 | 55.6 | 1191 | >238 | >5.8 | 92.6 | 17.4 | >18.5 | 714 | 250000 nM | 150000 nM | – | – | –
